This note sets out measurements from PubChem BioAssay.

Active and inactive are the calls of the source.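 Rule for the calls, unless noted: active = inhibition above 20% together with a positive visual image hit; inconclusive = visual image hit but inhibition not above 20%; inactive = no visual image hit.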

Experiment [1] in a line: inhibitors of TNFa-induced NFkB p65 translocation, primary screen, imaging, HUVEC, MLSMR starter and 10KST1 sets (AID 438).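 For inhibition: signal is the nuclear over cytoplasmic p65 intensity ratio per well.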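 Note: compound added about 3h40 before a 20 min TNFalpha stimulation.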 As to conditions: HUVEC TNFa-induced p65 nuclear translocation; cell count: measured here: nuclei count (cytotoxicity indicator), at 2.08 µM; inhibition: at 2 µM, stronger effect = higher value, 0% TNFa-plus-vehicle, 100% no-TNFa wells.
Experiment [2] is described as follows: endothelial E-selectin expression blockers – imaging, HUVEC, immunofluorescence, MLSMR starter and 10KST1 sets, primary screen (AID 487;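 active = visually confirmed hit in the image check and inhibition above 20%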;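 for inhibition: signal is fraction of cell area covered by stained E-selectin grains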;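 for nuclei count: 100% = median nuclei count of all wells on the same plate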). The following applies: HUVEC TNFalpha-induced E-selectin immunofluorescence imaging, at 2 µM; inhibition: stronger effect = higher value; nuclei count: measured here: cell number, toxicity.
The nature of experiment [3]: Primary imaging screen for DUSP6 inhibitors that restore phospho-Erk in transfected HeLa cells, chemical complementation (AID 609;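 active = compounds giving at least 50% inhibition in the cell-based MKP-3 phosphatase rescue imaging test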;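 for inhibition: phospho-Erk level distribution per well compared with pooled transfected vehicle control wells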). As to conditions: HeLa MKP-3 transfected, phospho-Erk imaging KS statistic, at 10 µM, cells stimulated with TPA for 15 min.
For experiment [4], the target named is Dual specificity protein phosphatase 6 (Homo sapiens) (UniProt Q16828). The description is as above. The following applies: HeLa MKP-3 transfected, phospho-Erk imaging KS statistic; at 10 µM; stronger effect = higher value; cells stimulated with TPA for 15 min.
Experiment [5] has as its target Voltage-gated potassium channel subunit beta-2 (Rattus norvegicus) (UniProt P62483). Kind of experiment: inhibitors of rat Kvbeta2 reductase activity – biochemical, NADPH fluorescence, primary screen (AID 622;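 active = fluorescence slope higher than the sample average by over 3 SD, cut at about -0.22 in these data, passing the limit was not always enough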;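 note: slope of raw intensity against log time taken from 70 to 1610 s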). The following applies: recombinant KvBeta, 4-cyanobenzaldehyde reduction, at 10 µM, stronger effect = higher value.
Experiment [6] has the same target. As to the kind of experiment: enhancers of rat Kvbeta2 NADPH turnover – biochemical, NADPH fluorescence, primary screen (AID 623;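 active = NADPH fluorescence slope more negative than the mean of all samples by about 3 SD, 99.7% confidence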;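 note: fluorescence intensity change per second fitted from 20 to 320 s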). The following applies: Recombinant KvBeta, NADPH fluorescence decrease slope, 10 min; at 10 µM; stronger effect = lower value.
Experiment [7] addresses Alpha-2C adrenergic receptor (Homo sapiens) (UniProt P18825). As to the kind of experiment: compounds altering alpha2C-coupled GIRK flux – cell-based, HEK293 alpha2C/GIRK1/2, thallium flux, primary screen (AID 624;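 active = fluorescence slope after compound addition differing from the mean of all screened samples at 99.7% confidence, in either direction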;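 note: slope of fluorescence ratio to pre-addition baseline per second over 15 to 24 s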). The following applies: thallium flux BTC fluorescence, at 10 µM, actives lie on both sides.
A short description of experiment [8]: inhibitors of larval lipid processing in zebrafish, primary screen, whole organism, PED6 fluorescence, gall bladder and intestine (AID 686;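 active = a full or partial loss of lipid-probe fluorescence in the fish gall bladder, intestine or both, judged by eye; inactive = no fluorescence loss, or compound toxic to the fish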;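 note: larvae 5 to 7 days old with five fish per well; signal comes from phospholipase A2 cleavage of quenched PED6 carried via bile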). As to conditions: Zebrafish larvae PED6 lipid processing, fluorescence scoring; screened at 20 µM (by protocol). An outline of the steps: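 System: live zebrafish larvae aged 5-7 days, whole organism; measure: graded gall bladder and intestinal fluorescence inhibition per well; incubation: overnight exposure; reagent: ingested quenched lipid PED6 at 100 nM; signal: By-eye fluorescence microscopy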

Experiment [9] is described as follows: loss of swimming-algae plug formation – whole organism, Chlamydomonas reinhardtii, WT vs cilia-less mutant, absorbance, 96-well, primary screen (AID 463189;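 active = inhibition at or above 50% relative to wild type and mutant plate controls; inactive = inhibition below 50%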;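 note: 0% = wild type cc124 cells in DMSO and 100% = ciliumless bld1 mutant cells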). The following applies: Chlamydomonas reinhardtii gravitaxis, OD600 absorbance, 2 days; at 10 µM; stronger effect = higher value.
Setting [10] is: measured here: cell density z-score.
Where [11] appears, read: measured here: nuclear c-Myc green intensity z-score.
Setting [12] is: measured here: nuclear pErk red intensity z-score, stronger effect = higher value.

Chain of Alpha-2C adrenergic receptor (Homo sapiens) (P18825 whole entry, looked up): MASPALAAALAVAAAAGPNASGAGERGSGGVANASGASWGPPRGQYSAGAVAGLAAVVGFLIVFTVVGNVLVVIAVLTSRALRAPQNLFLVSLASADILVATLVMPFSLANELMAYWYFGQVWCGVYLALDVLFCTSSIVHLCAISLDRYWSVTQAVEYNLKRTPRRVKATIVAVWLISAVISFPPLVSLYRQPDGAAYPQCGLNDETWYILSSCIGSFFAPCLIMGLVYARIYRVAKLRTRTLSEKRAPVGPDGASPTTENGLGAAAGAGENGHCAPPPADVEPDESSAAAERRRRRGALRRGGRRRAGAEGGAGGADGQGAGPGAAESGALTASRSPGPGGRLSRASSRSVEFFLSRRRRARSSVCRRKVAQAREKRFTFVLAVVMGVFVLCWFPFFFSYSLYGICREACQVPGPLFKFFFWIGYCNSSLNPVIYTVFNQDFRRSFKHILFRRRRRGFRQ
Chain of Voltage-gated potassium channel subunit beta-2 (Rattus norvegicus) (P62483 whole entry, looked up): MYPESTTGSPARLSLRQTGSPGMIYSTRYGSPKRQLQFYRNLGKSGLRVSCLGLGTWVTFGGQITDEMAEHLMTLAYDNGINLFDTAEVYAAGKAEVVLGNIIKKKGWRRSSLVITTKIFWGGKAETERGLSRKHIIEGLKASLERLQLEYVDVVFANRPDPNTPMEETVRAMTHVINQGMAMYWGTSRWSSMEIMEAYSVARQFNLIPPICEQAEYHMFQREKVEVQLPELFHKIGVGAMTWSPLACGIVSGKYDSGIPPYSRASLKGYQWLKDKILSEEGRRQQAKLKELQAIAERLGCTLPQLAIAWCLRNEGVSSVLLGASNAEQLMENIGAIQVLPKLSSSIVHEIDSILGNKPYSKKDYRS
Chain of Dual specificity protein phosphatase 6 (Homo sapiens) (Q16828 whole entry, looked up): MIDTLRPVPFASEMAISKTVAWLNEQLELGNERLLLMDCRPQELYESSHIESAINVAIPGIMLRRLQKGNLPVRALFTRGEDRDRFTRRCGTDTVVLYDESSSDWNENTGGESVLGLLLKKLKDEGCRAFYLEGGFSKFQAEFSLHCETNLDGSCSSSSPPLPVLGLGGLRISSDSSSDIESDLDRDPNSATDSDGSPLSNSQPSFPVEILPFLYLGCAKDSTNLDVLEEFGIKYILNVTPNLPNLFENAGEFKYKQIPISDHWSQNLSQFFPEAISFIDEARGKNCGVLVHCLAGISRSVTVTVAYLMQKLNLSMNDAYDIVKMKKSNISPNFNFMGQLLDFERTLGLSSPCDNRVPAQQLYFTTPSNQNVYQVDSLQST

What is called inhibition is the change of the read-out against control, counted positive when it falls. `Cc1nccn1-c1cc(C(C)C)c(C#N)c2nc3ccccc3n12`: in experiment [1], the cell count is 468. Further, the inhibition in experiment [1] was -22.6% (inactive); in experiment [2] it was -68.2% (inactive); in experiment [4], 8.31% (inactive); in experiment [9] it was 23% (inactive). Moreover, the nuclei count in [2] turned out to be 140%. Moreover, the figures for the z-score in [3] (setting [10]), in experiment [3] (setting [11]) and in experiment [3] (setting [12]) were 1.43, -0.347 and -0.664, respectively. In addition, the fluorescence slope in experiment [5] was -0.524 (inactive). Besides, the NADPH fluorescence slope in experiment [6] is -2.8e-05 (inactive). Also, the slope in experiment [7] is 0.0063 (inactive). In addition, the call in [8] was inactive.
For `Cc1ccc(-c2nn3c(-c4cccc(Cl)c4)nnc3s2)cc1`, in experiment [1], the cell count stood at 482. Besides, the inhibition in [1] is -6.6% (inactive); in experiment [2] it was -115% (inactive); in experiment [4], -7.86% (inactive); in [9] it was 26.8% (inactive). The nuclei count in experiment [2] amounted to 128%. The z-score in experiment [3] (setting [10]) is -1.6; in experiment [3] (setting [11]), -0.179; in [3] (setting [12]) it was 1.45. Further, the fluorescence slope in experiment [5] was -0.434 (inactive). In experiment [6], the NADPH fluorescence slope was 7.3e-06 (inactive). For the same compound, the slope in experiment [7] was 0.00635 (inactive). In experiment [8], the compound was classed as inactive.
In the case of `Cc1[nH]c(=O)[nH]c(=O)c1S(=O)(=O)N1CCCC1`, in [1], the cell count is 473. For the same compound, the inhibition in [1] is -7.5% (inactive); in experiment [2] it was -107% (inactive); in experiment [4], -3.98% (inactive); in experiment [9], -0.601% (inactive). This compound also displayed a nuclei count in experiment [2] of 116%. The z-score in [3] (setting [10]) is -1.16; in experiment [3] (setting [11]) it was 0.0534; in experiment [3] (setting [12]) it was 0.397. Also, the fluorescence slope in [5] is -0.476 (inactive). For the same compound, the NADPH fluorescence slope in [6] is -0.000255 (inactive). In experiment [7], the slope is 0.00533 (inactive). In addition, the outcome in experiment [8] was inactive.
In the case of `COc1cc(C)nc(Oc2ccc(=O)n(C)n2)n1`, the cell count in experiment [1] came to 616. Also, the inhibition was -10.3% (inactive) in [1], 13.1% (inactive) in [2], -8.95% (inactive) in experiment [4] and 3.29% (inactive) in experiment [9]. Also, in [2], the nuclei count turned out to be 188%. Besides, the z-score in [3] (setting [10]) was 0.099; in [3] (setting [11]), -0.292; in experiment [3] (setting [12]), 0.697. Besides, the fluorescence slope in experiment [5] was -0.38 (inactive). In addition, the NADPH fluorescence slope in [6] is -2.2e-05 (inactive). Further, the slope in experiment [7] was 0.00541 (inactive). Moreover, the compound was classed as inactive in experiment [8].
As for `C=CCOc1nc2c(c(=O)n(C)c(=O)n2C)n1Cc1ccc(Cl)cc1`, in [1], the cell count turned out to be 659. Further, the inhibition in experiment [1] is 7.6% (inactive); in [2], -11.6% (inactive); in [4] it was 27.5% (inactive); in [9], 4.31% (inactive). Besides, in experiment [2], the nuclei count is 137%. Also, the values for the z-score in experiment [3] (setting [10]), in experiment [3] (setting [11]) and in experiment [3] (setting [12]) were -0.719, 0.0983 and 0.628, respectively. Also, the fluorescence slope in experiment [5] was -0.516 (inactive). Also, the NADPH fluorescence slope in experiment [6] is -0.000102 (inactive). Also, the slope in experiment [7] is 0.00536 (inactive). Besides, in experiment [8], the call was inactive.
Take `CC1(C)CC(=O)C(C=NCC(O)c2ccccc2)=C(O)C1` (stereo not given): the cell count in experiment [1] came out at 461. Besides, the inhibition was -12.7% (inactive) in experiment [1], -181% (inactive) in experiment [2], 4.37% (inactive) in [4] and 14.3% (inactive) in [9]. The compound further registered a nuclei count in experiment [2] of 204%. Further, the z-score in [3] (setting [10]) was -1.15; in experiment [3] (setting [11]), 1.23; in [3] (setting [12]), 0.572. The fluorescence slope in [5] was -0.354 (inactive). Besides, in experiment [6], the NADPH fluorescence slope was -1.9e-05 (inactive). For the same compound, the slope in [7] was 0.00522 (inactive). Moreover, in experiment [8], the compound was classed as inactive.
`O=C(O)CCSc1ccc2ccccc2n1`: the cell count in experiment [1] turned out to be 502. Moreover, the inhibition in experiment [1] is 0.3% (inactive); in experiment [2] it was -157% (inactive); in [4], 15.8% (inactive); in experiment [9], 9.45% (inactive). This compound also displayed a nuclei count in [2] of 135%. Further, the z-score was 1.96 in experiment [3] (setting [10]), -1.24 in experiment [3] (setting [11]) and -0.378 in experiment [3] (setting [12]). Also, the fluorescence slope in [5] is -0.49 (inactive). The NADPH fluorescence slope in [6] was -7.2e-05 (inactive). Moreover, in experiment [7], the slope is 0.00505 (inactive). Moreover, the result in experiment [8] was inactive.
Take `CCOC(=O)CSc1nc2sc3c(c2c(=O)[nH]1)CC(C)(C)OC3`: the cell count in [1] worked out at 583. Further, the inhibition in experiment [1] was -40.2% (inactive); in experiment [2] it was 18.3% (inactive); in experiment [4] it was 7.48% (inactive); in experiment [9], -8.53% (inactive). In addition, the nuclei count in experiment [2] was 123%. The z-score in experiment [3] (setting [10]) is -1.86; in experiment [3] (setting [11]), 1.97; in experiment [3] (setting [12]), -0.11. Moreover, the fluorescence slope in experiment [5] was -0.519 (inactive). Further, the NADPH fluorescence slope in [6] is -0.000112 (inactive). The slope in experiment [7] was 0.0047 (inactive). In addition, in experiment [8], the result was inactive.
With `CC1(C)CC(=O)c2cc(C(=O)N3CCCC(C)(C)C3)c(=O)n(-c3ccccc3)c2C1`, the cell count in [1] stood at 523. The inhibition in experiment [1] is -8% (inactive); in [2] it was -71.4% (inactive); in [4], 7.48% (inactive); in experiment [9], 31.5% (inactive). In experiment [2], this compound showed a nuclei count of 121%. In addition, the z-score is 0.578 in experiment [3] (setting [10]), 0.18 in [3] (setting [11]) and 1.1 in [3] (setting [12]). Also, the fluorescence slope in experiment [5] was -0.48 (inactive). For the same compound, in [6], the NADPH fluorescence slope was -0.000165 (inactive). Also, in experiment [7], the slope is 0.00502 (inactive). In addition, the compound was classed as inactive in experiment [8].
As for `CN(C)CCCN1C(=O)C(O)=C(C(=O)c2cc3ccccc3o2)C1c1ccccc1` (stereo not given), the cell count in experiment [1] worked out at 454. The inhibition in experiment [1] was 2.5% (inactive); in experiment [2] it was -61.8% (inactive); in experiment [4] it was 6.04% (inactive); in experiment [9], -3.04% (inactive). The compound also yielded a nuclei count in [2] of 132%. The z-score is -0.256 in [3] (setting [10]), 0.437 in [3] (setting [11]) and -0.536 in experiment [3] (setting [12]). Also, in [5], the fluorescence slope is -0.418 (inactive). Also, the NADPH fluorescence slope in experiment [6] was -5.3e-05 (inactive). Also, the slope in experiment [7] was 0.00564 (inactive). For the same compound, in experiment [8], the result was inactive.
